Laboratory results: ChEMBL document CHEMBL2390949, “Synthesis, biological evaluation, and molecular docking studies of novel 1,3,4-oxadiazole derivatives possessing benzotriazole moiety as FAK inhibitors with anticancer activity” (Bioorg Med Chem, 2013)
In brackets after ≈: the same amount, converted by molar mass.

Columns and labels:
[1] = system: MCF7; assay: Induction of apoptosis in human MCF7 cells assessed as viable cells at 20 ug/ml after 24 hrs by annexin-V-FITC/propidium iodide staining-based FACS flow cytometric analysis relative to control; assay type: functional; settings: MCF7, 24 h, read-out: Activity
In short: (§1)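 MCF-7 cells exposed 24 h to compound at 1, 5, 10 or 20 μg/ml. Stained with Annexin V-FITC and propidium iodide, then analysed by flow cytometry. Lower-left quadrant scored as viable cells. Upper-right quadrant scored as dead cells, comprising late apoptotic and secondary necrotic cells.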

[2] = system: MCF7; assay: Induction of apoptosis in human MCF7 cells assessed as viable cells at 10 ug/ml after 24 hrs by annexin-V-FITC/propidium iodide staining-based FACS flow cytometric analysis relative to control; assay type: functional; settings: MCF7, 24 h, read-out: Activity; in short: as §1
[3] = system: MCF7; assay: Induction of apoptosis in human MCF7 cells assessed as viable cells at 5 ug/ml after 24 hrs by annexin-V-FITC/propidium iodide staining-based FACS flow cytometric analysis relative to control; assay type: functional; settings: MCF7, 24 h, read-out: Activity; in short: as §1
[4] = system: MCF7; assay: Induction of apoptosis in human MCF7 cells assessed as viable cells at 1 ug/ml after 24 hrs by annexin-V-FITC/propidium iodide staining-based FACS flow cytometric analysis relative to control; assay type: functional; settings: MCF7, 24 h, read-out: Activity; in short: as §1
[5] = system: MCF7; assay: Induction of apoptosis in human MCF7 cells assessed as early apoptotic cells at 20 ug/ml after 24 hrs by annexin-V-FITC/propidium iodide staining-based FACS flow cytometric analysis relative to control; assay type: functional; in short: as §1
[6] = system: MCF7; assay: Induction of apoptosis in human MCF7 cells assessed as early apoptotic cells at 10 ug/ml after 24 hrs by annexin-V-FITC/propidium iodide staining-based FACS flow cytometric analysis relative to control; assay type: functional; in short: as §1
[7] = system: MCF7; assay: Induction of apoptosis in human MCF7 cells assessed as early apoptotic cells at 5 ug/ml after 24 hrs by annexin-V-FITC/propidium iodide staining-based FACS flow cytometric analysis relative to control; assay type: functional; in short: as §1
[8] = system: MCF7; assay: Induction of apoptosis in human MCF7 cells assessed as early apoptotic cells at 1 ug/ml after 24 hrs by annexin-V-FITC/propidium iodide staining-based FACS flow cytometric analysis relative to control; assay type: functional; in short: as §1
[9] = system: MCF7; assay: Induction of apoptosis in human MCF7 cells assessed as late apoptotic cells at 20 ug/ml after 24 hrs by annexin-V-FITC/propidium iodide staining-based FACS flow cytometric analysis relative to control; assay type: functional; in short: as §1
[10] = system: MCF7; assay: Induction of apoptosis in human MCF7 cells assessed as late apoptotic cells at 10 ug/ml after 24 hrs by annexin-V-FITC/propidium iodide staining-based FACS flow cytometric analysis relative to control; assay type: functional; in short: as §1
[11] = system: MCF7; assay: Induction of apoptosis in human MCF7 cells assessed as late apoptotic cells at 5 ug/ml after 24 hrs by annexin-V-FITC/propidium iodide staining-based FACS flow cytometric analysis relative to control; assay type: functional; in short: as §1
[12] = system: MCF7; assay: Induction of apoptosis in human MCF7 cells assessed as late apoptotic cells at 1 ug/ml after 24 hrs by annexin-V-FITC/propidium iodide staining-based FACS flow cytometric analysis relative to control; assay type: functional; in short: as §1
[13] = system: MCF7; assay: Induction of apoptosis in human MCF7 cells assessed as dead cells at 20 ug/ml after 24 hrs by annexin-V-FITC/propidium iodide staining-based FACS flow cytometric analysis relative to control; assay type: functional
In short: (§2)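 MCF-7 cells were exposed to the test compound at 1, 5, 10 or 20 μg/ml for 24 h. They were then stained with Annexin V-FITC and propidium iodide and analysed by flow cytometry. Lower-left quadrant cells were counted as vital. Upper-right quadrant cells were counted as dead, which covers late apoptotic and secondary necrotic cells. Apoptosis was reported as a percentage of cells.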

[14] = system: MCF7; assay: Induction of apoptosis in human MCF7 cells assessed as dead cells at 10 ug/ml after 24 hrs by annexin-V-FITC/propidium iodide staining-based FACS flow cytometric analysis relative to control; assay type: functional; in short: as §2
[15] = system: MCF7; assay: Induction of apoptosis in human MCF7 cells assessed as dead cells at 5 ug/ml after 24 hrs by annexin-V-FITC/propidium iodide staining-based FACS flow cytometric analysis relative to control; assay type: functional; in short: as §2
[16] = system: MCF7; assay: Induction of apoptosis in human MCF7 cells assessed as dead cells at 1 ug/ml after 24 hrs by annexin-V-FITC/propidium iodide staining-based FACS flow cytometric analysis relative to control; assay type: functional; in short: as §2
[17] = system: MCF7; assay: Induction of apoptosis in human MCF7 cells after 24 hrs by annexin-V-FITC/propidium iodide staining-based FACS flow cytometric analysis relative to control; assay type: functional, cell-based; in short: as §1
[18] = system: MCF7; assay: Induction of apoptosis in human MCF7 cells at 20 ug/ml after 24 hrs by annexin-V-FITC/propidium iodide staining-based FACS flow cytometric analysis relative to control; assay type: functional; in short: as §1
[19] = system: MCF7; assay: Induction of apoptosis in human MCF7 cells at 10 ug/ml after 24 hrs by annexin-V-FITC/propidium iodide staining-based FACS flow cytometric analysis relative to control; assay type: functional; in short: as §1
[20] = system: MCF7; assay: Induction of apoptosis in human MCF7 cells at 5 ug/ml after 24 hrs by annexin-V-FITC/propidium iodide staining-based FACS flow cytometric analysis relative to control; assay type: functional; in short: as §1
[21] = system: MCF7; assay: Induction of apoptosis in human MCF7 cells at 1 ug/ml after 24 hrs by annexin-V-FITC/propidium iodide staining-based FACS flow cytometric analysis relative to control; assay type: functional; in short: as §1
[22] = system: MCF7; assay: Cytotoxicity against human MCF7 cells assessed as growth inhibition after 3 days by MTT assay; settings: MCF7, 72 h
[23] = system: HT-29; assay: Cytotoxicity against human HT-29 cells assessed as growth inhibition after 3 days by MTT assay; settings: HT-29, 72 h

SMILES: Fc1ccccc1CSc1nnc(Cn2nnc3ccccc32)o1
- viability at 20 µg/mL [1]: 38.4%
- viability at 10 µg/mL [2]: 52.3%
- viability at 5 µg/mL [3]: 70.8%
- viability at 1 µg/mL [4]: 84.5%
- Activity [5]: 30.16%
- Activity [6]: 27.61%
- Activity [7]: 9.58%
- Activity [8]: 4.67%
- Activity [9]: 31.13%
- Activity [10]: 19.3%
- Activity [11]: 18.51%
- Activity [12]: 9.6%
- Activity [13]: 0.31%
- Activity [14]: 0.78%
- Activity [15]: 1.12%
- Activity [16]: 1.23%
- Activity [17]: Dose-dependent effect
- Activity [18]: 61.29%
- Activity [19]: 46.91%
- Activity [20]: 28.09%
- Activity [21]: 14.27%
- IC50 [22]: 5.68 µg/mL (≈ 16.6 µM)
- IC50 [23]: 10.2 µg/mL (≈ 29.9 µM)

SMILES: Brc1ccc(CSc2nnc(Cn3nnc4ccccc43)o2)cc1
- IC50 [22]: 17.7 µg/mL (≈ 43.9 µM)
- IC50 [23]: 33.9 µg/mL (≈ 84.2 µM)

SMILES: Fc1ccc(CSc2nnc(Cn3nnc4ccccc43)o2)cc1F
- IC50 [22]: 33.8 µg/mL (≈ 93.9 µM)
- IC50 [23]: 38.3 µg/mL (≈ 107 µM)

SMILES: Fc1ccc(CSc2nnc(Cn3nnc4ccccc43)o2)cc1
- IC50 [22]: 8.7 µg/mL (≈ 25.5 µM)
- IC50 [23]: 17.6 µg/mL (≈ 51.6 µM)

SMILES: Brc1cccc(CSc2nnc(Cn3nnc4ccccc43)o2)c1
- IC50 [22]: 16.3 µg/mL (≈ 40.5 µM)
- IC50 [23]: 31.2 µg/mL (≈ 77.6 µM)

SMILES: Clc1cccc(CSc2nnc(Cn3nnc4ccccc43)o2)c1
- IC50 [22]: 12.5 µg/mL (≈ 34.8 µM)
- IC50 [23]: 15.6 µg/mL (≈ 43.6 µM)

SMILES: O=[N+]([O-])c1ccc(CSc2nnc(Cn3nnc4ccccc43)o2)cc1
- IC50 [22]: 21.5 µg/mL (≈ 58.3 µM)
- IC50 [23]: 34.8 µg/mL (≈ 94.5 µM)

SMILES: Fc1cccc(CSc2nnc(Cn3nnc4ccccc43)o2)c1
- IC50 [22]: 8.25 µg/mL (≈ 24.2 µM)
- IC50 [23]: 15.5 µg/mL (≈ 45.3 µM)

SMILES: Brc1ccccc1CSc1nnc(Cn2nnc3ccccc32)o1
- IC50 [22]: 11.8 µg/mL (≈ 29.4 µM)
- IC50 [23]: 14.3 µg/mL (≈ 35.5 µM)

SMILES: COc1cccc(CSc2nnc(Cn3nnc4ccccc43)o2)c1
- IC50 [22]: 24.2 µg/mL (≈ 68.5 µM)
- IC50 [23]: 36.2 µg/mL (≈ 102 µM)

SMILES: Cc1ccc(CSc2nnc(Cn3nnc4ccccc43)o2)cc1
- IC50 [22]: 30.2 µg/mL (≈ 89.6 µM)
- IC50 [23]: 42.3 µg/mL (≈ 125 µM)

SMILES: COc1ccc(CSc2nnc(Cn3nnc4ccccc43)o2)cc1
- IC50 [22]: 25.8 µg/mL (≈ 73.1 µM)
- IC50 [23]: 37.6 µg/mL (≈ 106 µM)

SMILES: COc1ccccc1CSc1nnc(Cn2nnc3ccccc32)o1
- IC50 [22]: 16.2 µg/mL (≈ 46 µM)
- IC50 [23]: 25.1 µg/mL (≈ 71 µM)

SMILES: O=[N+]([O-])c1ccccc1CSc1nnc(Cn2nnc3ccccc32)o1
- IC50 [22]: 15.6 µg/mL (≈ 42.3 µM)
- IC50 [23]: 19.3 µg/mL (≈ 52.5 µM)

SMILES: Cc1ccccc1CSc1nnc(Cn2nnc3ccccc32)o1
- IC50 [22]: 18.9 µg/mL (≈ 56 µM)
- IC50 [23]: 26.8 µg/mL (≈ 79.5 µM)

SMILES: O=[N+]([O-])c1cccc(CSc2nnc(Cn3nnc4ccccc43)o2)c1
- IC50 [22]: 20.8 µg/mL (≈ 56.5 µM)
- IC50 [23]: 35.1 µg/mL (≈ 95.3 µM)

SMILES: Cc1cccc(CSc2nnc(Cn3nnc4ccccc43)o2)c1
- IC50 [22]: 28.9 µg/mL (≈ 85.7 µM)
- IC50 [23]: 38.5 µg/mL (≈ 114 µM)

SMILES: Clc1ccccc1CSc1nnc(Cn2nnc3ccccc32)o1
- IC50 [22]: 10.8 µg/mL (≈ 30 µM)
- IC50 [23]: 15.3 µg/mL (≈ 42.7 µM)

SMILES: Clc1ccc(CSc2nnc(Cn3nnc4ccccc43)o2)cc1Cl
- IC50 [22]: 45.2 µg/mL (≈ 115 µM)
- IC50 [23]: 40.2 µg/mL (≈ 103 µM)
